One may read the pIC50 as the IC50 on a negative log10 scale, so that one unit is a factor of ten.

Each structure is given as a SMILES string. pIC50: −log10 of the molar value.

The values below come from ChEMBL document CHEMBL2439981, “Design, synthesis, and biological evaluation of bone-targeted proteasome inhibitors for multiple myeloma” (Bioorg Med Chem Lett, 2013).

Common to all, as to assay type: functional, cell-based
The subject of experiment [1] is RPMI-8226. Kind of experiment: Cytotoxicity against human RPMI8226 cells after 48 to 72 hrs by SRB assay. In outline:
(§1)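 Cells seeded in triplicate at 3,000 per well in RPMI with 10% fetal bovine serum; drugs added after 24 h at six or more concentrations (1–18 nM in the dose-response figure). Exposure 72 h per methods and figure legend, 48 h per table footnote. Sulforhodamine B colorimetric read-out. IC50 from growth-inhibition curve, mean ±SD of at least 3 independent experiments.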
On the technique in general: Sulforhodamine B stains cellular protein and so reports cell mass.

For experiment [2], the system named is 5TGM1. As to the kind of experiment: (§2) Cytotoxicity against mouse 5TGM1 cells after 48 to 72 hrs by SRB assay. In outline:
as §1

Experiment [3] can be described thus: as §2. A digest of the protocol:
as §1

As to `CC(C)C[C@H](NC(=O)[C@H](Cc1ccccc1)NC(=O)c1cnc(C(=O)NCCCC(O)(P(=O)(O)O)P(=O)(O)O)cn1)B(O)O`, the pIC50 in experiment [1] is 7.99; in experiment [3], 8.12. Further, the inhibition entry in experiment [1] and in experiment [2] was “Dose-dependent effect” throughout.

With `CC(C)C[C@H](NC(=O)[C@H](Cc1ccccc1)NC(=O)c1cnccn1)B(O)O` [BORTEZOMIB], the figures for the pIC50 in experiment [1] and in experiment [3] were 8.02 and 8.17, respectively. The inhibition entry in experiment [1] and in experiment [2] was “Dose-dependent effect” throughout.

In the case of `CC(C)C[C@H](NC(=O)[C@H](Cc1ccc(OCCCC(=O)NCCCC(O)(P(=O)(O)O)P(=O)(O)O)cc1)NC(=O)c1cnccn1)B(O)O`, the values for the pIC50 in experiment [1] and in experiment [3] were 7.94 and 8.03, respectively. Further, the inhibition entry in experiment [1] and in experiment [2] was “Dose-dependent effect” each time.

Regarding `CC(C)C[C@H](NC(=O)[C@H](CC(C)C)NC(=O)[C@H](CC(C)C)NC(=O)OCc1ccccc1)B(O)O`, the pIC50 in experiment [1] is 7.86; in experiment [3] it was 8.04. Also, the inhibition result in experiment [1] and in experiment [2] was “Dose-dependent effect” throughout.

Take `CC(C)C[C@H](NC(=O)[C@H](CC(C)C)NC(=O)[C@H](CC(C)C)NC(=O)OCc1ccc(C(=O)NCCCC(O)(P(=O)(O)O)P(=O)(O)O)cc1)B(O)O`: the negative-log IC50 (pIC50) was 7.90 in experiment [1] and 8.31 in experiment [3]. Besides, the inhibition entry in experiment [1] and in experiment [2] was “Dose-dependent effect” in each case.
